TRPC4 act – activators of mouse TRPC4 channel; Q9QUQ5; HEK293 TRPC4beta/mu-opioid, Fluo4 calcium fluorescence; stronger effect = higher value; B-score at 10 µM; hit rate 0.49% among 310,000;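 active = B-score above 5 SD of library B-scores, and initial fluorescence ratio not above library mean plus 5 SD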;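 also: positive B-score marks a calcium rise read as TRPC4 activation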
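Assay system: HEK293 stable line with TRPC4beta plus mu-opioid receptor. Times: dye 45 min RT, read 110 s. Measured by: kinetic Fluo4 calcium fluorescence. Measure: B score of integrated ratio. Controls: assay buffer as low control, maximal DAMGO as high control.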
TRPC6 inhibitor – blocks the mouse TRPC6 cation channel; Q61143; HEK293-TRPC6, membrane potential dye, ACh-evoked depolarization; stronger effect = lower value; B-score at 10 µM; hit rate 1.1% among 310,000; AID 2553;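 active = B-score under library mean minus 3 SD, initial fluorescence not abnormally high, positive integrated signal ratio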;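 also: B-score derived from integrated fluorescence ratio over the kinetic read; more negative B-score means stronger inhibition of depolarization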
Target sequence (Q61143 whole entry, looked up): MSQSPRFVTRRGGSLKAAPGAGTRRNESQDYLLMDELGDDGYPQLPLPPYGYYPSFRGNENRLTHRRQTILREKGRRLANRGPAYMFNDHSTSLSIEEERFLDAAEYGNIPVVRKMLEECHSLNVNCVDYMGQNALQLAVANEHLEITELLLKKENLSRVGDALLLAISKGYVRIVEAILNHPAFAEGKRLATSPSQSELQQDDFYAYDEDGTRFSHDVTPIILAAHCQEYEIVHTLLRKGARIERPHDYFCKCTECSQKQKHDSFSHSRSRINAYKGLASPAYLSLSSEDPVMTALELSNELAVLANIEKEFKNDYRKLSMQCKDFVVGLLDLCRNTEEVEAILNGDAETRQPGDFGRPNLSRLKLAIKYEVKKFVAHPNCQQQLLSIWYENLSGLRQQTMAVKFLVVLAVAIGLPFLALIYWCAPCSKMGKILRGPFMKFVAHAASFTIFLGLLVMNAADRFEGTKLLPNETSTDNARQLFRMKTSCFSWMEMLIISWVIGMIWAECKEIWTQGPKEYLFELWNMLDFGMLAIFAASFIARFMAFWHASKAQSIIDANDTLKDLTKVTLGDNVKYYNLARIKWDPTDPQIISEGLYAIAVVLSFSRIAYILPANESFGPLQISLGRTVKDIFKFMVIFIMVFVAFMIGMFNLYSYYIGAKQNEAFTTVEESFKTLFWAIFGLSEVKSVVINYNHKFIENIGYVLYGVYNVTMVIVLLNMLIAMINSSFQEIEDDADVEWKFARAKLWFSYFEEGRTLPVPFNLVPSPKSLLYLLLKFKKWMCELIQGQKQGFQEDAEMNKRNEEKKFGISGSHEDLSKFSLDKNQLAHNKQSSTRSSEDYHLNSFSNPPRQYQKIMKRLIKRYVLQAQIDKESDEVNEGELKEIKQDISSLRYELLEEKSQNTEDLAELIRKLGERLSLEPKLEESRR
TRPC4 inh – blocks the mouse TRPC4 cation channel; Q9QUQ5; HEK293 TRPC4beta/mu-opioid, DAMGO-evoked Fluo4 calcium flux; stronger effect = lower value; B-score at 10 µM; hit rate 0.39% among 300,000; AID 2247;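 active = B-score over 3 SD under the library average, no early fluorescence shift, positive overall ratio signal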
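Material: HEK293 cells with stable TRPC4beta plus mu-opioid receptor expression / Probe or stimulus: DAMGO in two steps, submaximal then maximal / Compound: single concentration per test compound / Technique: kinetic Fluo4 fluorescence imaging of calcium influx / Read-out: per-well B score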
TRPC4 PAM – allosterically enhances the mouse TRPC4 cation channel; Q9QUQ5; HEK293 TRPC4beta/mu-opioid, DAMGO EC20, Fluo-4 Ca2+ flux; stronger effect = higher value; B-score at 10 µM; hit rate 0.42% among 310,000;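 active = B-score of calcium response area above 5 SD of library B-scores, with initial fluorescence ratio within 5 SD of library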;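 also: B-score of integrated fluorescence ratio over time as area under calcium response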
TRPC6 activator – activates the mouse TRPC6 cation channel; Q61143; HEK293-TRPC6 membrane potential dye fluorescence; stronger effect = higher value; B-score at 10 µM; hit rate 0.13% among 310,000; AID 2550;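 active = B-score of the integrated fluorescence ratio above library mean plus 3 SD, and starting fluorescence ratio within library mean plus 5 SD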;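 also: higher score means more depolarization so channel activation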
TRPC4 sel inh 2 – second selectivity test of TRPC6 inhibitors: effect on mouse TRPC4 | shares compounds with TRPC6 inhibitor | HEK293 TRPC4/MOR, membrane potential dye fluorescence; channel activated by saturating DAMGO dose | inhibition, % at 10 µM | hit rate 42% among 920 | AID 2776;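 active = compounds whose fluorescence signal differed from control wells by over 3 SD, either direction, in both duplicate plates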
TRPC4 spec – tests whether TRPC6 inhibitors also affect mouse TRPC4; shares compounds with TRPC6 inhibitor; HEK293 TRPC4/mu-opioid, membrane potential fluorescence; activity change, negative = inhibition, % at 10 µM; hit rate 61% among 920;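 active = rise or fall in signal beyond 3 SD of buffer-only wells in both replicate plates, either sign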;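 also: integrated kinetic ratio of fluorescence range over baseline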
HEK293 MPD ctr 2-1 – second check of TRPC6 inhibitor effects in parental HEK293 cells; shares compounds with TRPC6 inhibitor; parental HEK293 membrane potential dye fluorescence; maximal acetylcholine challenge after compound addition; signal change vs control, % at 10 µM; hit rate 31% among 920; AID 2779;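 active = membrane potential signal moving either way by over 3 SD of the maximum-effect control, in both duplicate plates, meaning non-specific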
HEK293 MPD ctr-1 – checks TRPC6 inhibitor effects in parental HEK293 cells. hit rate 60% among 920. membrane potential signal change, % at 10 µM. AID 2780. shares compounds with TRPC6 inhibitor. parental HEK293 membrane potential dye fluorescence;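 active = membrane potential signal shifting up or down by more than 3 SD of buffer-only wells, on both duplicate plates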
HEK293 MPD ctr-2 – parental HEK293 nonspecific activity of TRPC6 modulators. shares compounds with TRPC6 inhibitor. membrane potential dye fluorescence. membrane potential signal change, % at 10 µM. hit rate 51% among 2,400. AID 488924;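 active = membrane potential signal moves up or down beyond 5 SD from buffer-only wells, on both duplicate plates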
HEK293 MPD ctr 2-2 – second counter-screen for TRPC6 modulators: effect in parental HEK293 cells | hit rate 14% among 2,400 | shares compounds with TRPC6 inhibitor | inhibition, % at 10 µM | membrane potential dye fluorescence; after compound, maximal acetylcholine stimulation;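 active = membrane potential signal drops by more than 5 SD from the mean control signal, in both duplicate plates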;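 also: plate controls were acetylcholine ECmax control wells for no effect and buffer only wells for full effect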
TRPC4 ctr mod – selectivity of TRPC6 modulators against mouse TRPC4; hit rate 69% among 2,400; percent change from control (negative = decrease, positive = increase), % at 10 µM; HEK293 TRPC4/mu-opioid, membrane potential fluorescence; shares compounds with TRPC6 inhibitor;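 active = membrane potential signal moved up or down beyond 5 SD of buffer control wells, in both duplicate plates, actives on both sides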;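 also: plate controls were assay buffer wells for no effect and DAMGO maximal-effect wells for full effect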
TRPC4 ctr inh 2 – second check of whether TRPC6 modulators also affect mouse TRPC4. shares compounds with TRPC6 inhibitor. HEK293 TRPC4/mu-opioid, membrane potential dye fluorescence; stimulated with maximal-effect DAMGO. inhibition, % at 10 µM. hit rate 55% among 2,400;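 active = drop in membrane potential signal beyond 5 SD of the control wells in both duplicate plates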;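 also: TRPC4 counter screen for TRPC6 hits run under conditions tuned for TRPC6 not TRPC4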
TRPC6 inh conf – confirmation of mouse TRPC6 inhibitors. HEK293-TRPC6, membrane potential dye, ACh-evoked depolarization. shares compounds with TRPC6 inhibitor. hit rate 43% among 3,300. inhibition, % at 10 µM;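 active = fluorescence ratio falls more than 5 SD below the full-stimulation control mean, in both duplicate runs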;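 also: integrated fluorescence ratio of peak minus minimum over baseline after agonist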
TRPC6 act conf – mouse TRPC6 activator confirmation; HEK293-TRPC6 membrane potential dye fluorescence, FDSS; hit rate 11% among 2,800; activation, % at 10 µM; shares compounds with TRPC6 inhibitor;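 active = ratio signal rise beyond 5 SD above unstimulated control wells' mean, seen in both duplicate runs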;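 also: plate controls were buffer EC0 wells for no effect and acetylcholine ECmax response for full effect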
* marks the source's active call; other numbers are inactive results; i = inactive; · = no result shown. This is a sample that favours compounds with a hit; in the whole collection about 2.3% have one here.

SMILES | TRPC4 act | TRPC6 inhibitor | TRPC4 inh | TRPC4 PAM | TRPC6 activator | HEK293 MPD ctr-2 | HEK293 MPD ctr 2-2 | TRPC4 ctr mod | TRPC4 ctr inh 2 | TRPC6 inh conf | TRPC6 act conf | others
Cn1c(=O)c2c(nc(SCCN3CCCCC3)n2Cc2ccc(Cl)cc2)n(C)c1=O | 80* | -6.2* | i | 40* | i | -121%* | i | 26%* | 93%* | i | i
COc1ccc(CCN2CC(C(=O)NC3CCCCC3)CC2=O)cc1OC (stereo not given) | i | i | i | i | i | · | · | · | · | · | ·
OCCOCCn1c(-c2ccccc2)nc(=S)c2c1CCCC2 | i | -7.7* | i | i | i | -322%* | 86%* | -52%* | 53%* | 60%* | i
CC/C(=C\c1oc2cc3ccccc3cc2[n+]1CC)Nc1ccccc1 | i | -5.1* | i | i | i | i | i | i | 80%* | 59%* | i
NC(=O)CCN1CCN(Cc2nc(C(c3ccccc3)c3ccccc3)no2)CC1 | i | -7.9* | i | i | i | · | · | · | · | i | i | TRPC4 sel inh 2=i;TRPC4 spec=i;HEK293 MPD ctr 2-1=i;HEK293 MPD ctr-1=i
C=CCn1c(O)c(C2=c3ccccc3=NC2=O)sc1=Nc1ccc(O)cc1 | i | -8* | i | i | i | · | · | · | · | 55%* | i | TRPC4 sel inh 2=i;TRPC4 spec=-15%*;HEK293 MPD ctr 2-1=i;HEK293 MPD ctr-1=-138%*
CCOCCCn1c(=N)c(C(N)=S)cc2c(=O)n3cccc(C)c3nc21 | i | -8.9* | i | i | i | · | · | · | · | i | i | TRPC4 sel inh 2=i;TRPC4 spec=i;HEK293 MPD ctr 2-1=26%*;HEK293 MPD ctr-1=-196%*
Cc1ccnc(SCC(=O)N2CCN(C(c3ccccc3)c3ccccc3)CC2)n1 | i | -11* | i | i | 18* | 118%* | i | 20%* | i | 62%* | 142%*
O=C(COC(=O)c1cc(S(=O)(=O)N2CCOCC2)ccc1F)NCc1ccco1 | i | -6.2* | i | i | i | i | i | i | i | i | i
Cc1cc(-n2cccn2)ccc1CN1CCN(C2CCCC2)C(CCO)C1 (stereo not given) | i | -9.7* | i | i | i | · | · | · | · | 63%* | · | TRPC4 sel inh 2=i;TRPC4 spec=8.4%*;HEK293 MPD ctr 2-1=20%*;HEK293 MPD ctr-1=9.2%*
Cc1ccccc1NC(=O)C(C)Sc1nnc(-c2ccncc2)n1CC1CCCO1 (stereo not given) | i | i | i | i | i | · | · | · | · | · | ·
COc1ccc(NC(=S)NCC(c2ccco2)N2CCCC2)cc1 (stereo not given) | i | i | i | i | i | · | · | · | · | · | ·
CCOC(=O)C(=NC1CCS(=O)(=O)C1)NNc1cc(Cl)ccc1Cl (stereo not given) | i | i | i | i | i | · | · | · | · | · | ·
CC(O)CN=c1cc(-c2ccccc2)oc2ccc(Cl)cc12 (stereo not given) | i | -7.3* | i | i | i | -134%* | i | -28%* | 37%* | 58%* | i
C/C=C(\C)CN1CCC(n2nccc2NC(=O)c2ccc3c(c2)OCO3)CC1 | i | i | i | i | i | · | · | · | · | · | ·
O=C1CN(C(=O)NCC(=O)N[C@@H](C(=O)O)c2ccccc2)c2ccccc2N1 | i | i | i | i | i | · | · | · | · | · | ·
O=C(NC(Cc1ccccc1)C(=O)O)C1CCN(S(=O)(=O)c2ccccc2C(F)(F)F)CC1 (stereo not given) | i | i | i | i | i | · | · | · | · | · | ·
CCCOc1ccccc1OCC(=O)Nc1cc(Cl)ccc1-n1cncn1 | i | i | i | i | i | · | · | · | · | · | ·
Cc1ccc(C)c(S(=O)(=O)N2CCCOC2CNC(=O)C(=O)NCCC2=CCCCC2)c1 (stereo not given) | i | i | i | i | i | · | · | · | · | · | ·
Cc1ccc(S(=O)(=O)N(C)C)cc1NC(=O)COC(=O)Cc1ccsc1 | i | i | i | i | i | · | · | · | · | · | ·
CN(C)CCC#CC(O)(c1ccccc1)c1ccccc1 | i | -5.7* | i | i | i | i | 98%* | 7.0%* | i | 84%* | ·
O=C(c1cccnc1)N1CCC(Oc2ccc(C(=O)N3CCCC(O)C3)cc2)CC1 (stereo not given) | i | i | i | i | i | · | · | · | · | · | ·
COC(=O)C1=C(C)N(C)C(C)=C(C(=O)OC)C1c1ccccn1 | i | i | i | i | i | · | · | · | · | · | ·
CCOC(=O)C(CCCCOc1cccc(CC)c1)C(=O)OCC | i | i | i | i | i | · | · | · | · | · | ·
CC(C)(C)c1cc(CCC(=O)NNC(=O)c2ccco2)cc(C(C)(C)C)c1O | i | i | i | i | i | · | · | · | · | · | ·
CCc1ccc(/C=C2\SC(=S)N(CCCC(=O)Nc3ccccn3)C2=O)cc1 | i | i | i | i | i | · | · | · | · | · | ·
CCOC(=O)c1cc2c(=O)n3ccccc3nc2n(CCCOC)c1=NC(=O)c1cccnc1 | i | i | i | i | i | · | · | · | · | · | ·
CNC(=S)N/N=C/c1cn(Cc2c(F)cccc2Cl)c2ccccc12 | i | -5.3* | i | i | i | i | i | i | i | i | ·
CCC[N+]1(CC#CC(O)(c2ccccc2)C2CCCCC2)CCCCC1 (stereo not given) | i | i | i | i | i | · | · | · | · | · | ·
Cc1ccc(C(=O)NNC2=Nc3cccc4cccc2c34)cc1 | i | -5.3* | i | i | i | i | i | i | i | i | i
